Measurements reported in ChEMBL document CHEMBL1129371, “Bis tertiary amide inhibitors of the HIV-1 protease generated via protein structure-based iterative design” (J Med Chem, 1996).
Blank lines part the entries; values can stand above or below the compound they belong to.

Columns and labels:
[1] = Pharmacokinetic parameter Cmax determined after oral administration of 50 mg/kg to rat; format: ADME, organism-based; design: dose 50 mg/kg, route oral; conditions: in vivo
[2] = Pharmacokinetic parameter half life determined after peroral administration of 15 mg/kg to dog; conditions: in vivo, po
[3] = Pharmacokinetic parameter Cmax determined after peroral administration of 25 mg/kg to monkey; format: ADME, organism-based; design: dose 25 mg/kg, route oral; conditions: simiiformes, in vivo, po
[4] = target: T1, Human immunodeficiency virus type 1 protease (Human immunodeficiency virus 1, UniProt Q72874); test: Binding affinity against HIV-1 protease
[5] = Pharmacokinetic parameter half life determined after intravenous administration of 50 mg/kg to rat; format: ADME, organism-based; design: dose 50 mg/kg, route intravenous; conditions: in vivo
[6] = system: Human immunodeficiency virus 1; test: (§1) Effective dose against inhibition of HIV-1 protease in CEM cells; format: functional; conditions: Human immunodeficiency virus 1, CCRF-CEM; read-out: ED50 (the source's name)
Outline: (§2)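 HIV-1-induced killing of CEM-SS cells; cell viability read by MTT tetrazolium metabolism. ED50 = concentration giving 50% inhibition of HIV-1-induced cell death. Run at Southern Research Institute.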

[7] = Pharmacokinetic parameter Cmax determined after intravenous administration of 50 mg/kg to rat; format: ADME, organism-based; design: dose 50 mg/kg, route intravenous; conditions: in vivo
[8] = Oral bioavailability in rat (dose 50 mg/kg); format: ADME, organism-based; conditions: in vivo
[9] = Pharmacokinetic parameter Cmax determined after peroral administration of 15 mg/kg to dog; conditions: in vivo, po
[10] = Pharmacokinetic parameter Cmax determined after peroral administration of 25 mg/kg to monkey; No levels; format: ADME, organism-based; design: dose 25 mg/kg, route oral; conditions: simiiformes, in vivo, po
[11] = Pharmacokinetic parameter Cmax determined after peroral administration of 15 mg/kg to dog; format: ADME, organism-based, Canis lupus familiaris; design: dose 15 mg/kg, route oral; conditions: in vivo, po
[12] = Toxic concentration at which 50% of CEM-SS cells were viable (uninfected with virus) as determined by metabolism of MTT in(uM).; format: toxicity, cell-based; conditions: human, read-out: TC50 (the source's name)
Outline: (§3)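 Uninfected CEM-SS cells; viability read by MTT metabolism. TC50 = concentration giving 50% reduction in number of viable cells; reported in μM.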

Rattus norvegicus = test: Pharmacokinetic parameter Cmax determined after oral administration of 50 mg/kg to rat; No levels; format: ADME, organism-based; design: dose 50 mg/kg, route oral; conditions: in vivo
[13] = target: T1, Human immunodeficiency virus type 1 protease; test: Compound was tested for binding affinity against HIV protease
[14] = Toxic concentration at which 50% of CEM-SS cells were viable (uninfected with virus) as determined by metabolism of MTT; format: toxicity, cell-based; conditions: human, read-out: TC50 (the source's name); outline: as §3
CEM-SS = test: as §1; format: functional; conditions: Homo sapiens, read-out: ED50 (the source's name); outline: as §2
[15] = Toxic concentration at which 50% of CEM-SS cells were viable (uninfected with virus) as determined by metabolism of MTT in(uM); format: toxicity, cell-based; conditions: human, read-out: TC50 (the source's name); outline: as §3

SMILES: CCC1(N(CCO)C(=O)c2ccccc2CCC(O)Cc2ccc(C)cc2C(=O)N(CC(CO)CO)C(C)(C)c2ccccc2)CCCC1 (centres undefined)
- Cmax [1]: 1160 ng/mL
- half-life [2]: 0.34 h
- Cmax [3]: 810 ng/mL
- Ki [4]: 10 nM
- half-life [5]: 1 h
- EC50 [6]: 950 nM
- Cmax [7]: 52200 ng/mL
- bioavailability [8]: 7%
- Cmax [9]: 1170 ng/mL

SMILES: CC(C)(C)N(CCO)C(=O)c1ccccc1CCC(O)Cc1ccccc1C(=O)N(CCO)C(C)(C)Cc1ccccc1 (centres undefined)
- Ki [4]: 1300 nM

- Cmax [1]: 1400 ng/mL
- Cmax [10]: No levels
- Cmax [11]: 590 ng/mL
- Ki [4]: 2 nM
- half-life [5]: 1.7 h
- EC50 [6]: 720 nM
- Cmax [7]: 111000 ng/mL
- bioavailability [8]: 31%
SMILES: CCC1(N(CCO)C(=O)c2ccccc2CCC(O)Cc2ccc(Cl)cc2C(=O)N(CCO)C(C)(C)c2ccccc2)CCCC1 (centres undefined)
- CC50 [12]: 97000 nM

SMILES: CCC1(N(CCO)C(=O)c2ccccc2CCC(O)Cc2ccc(C)cc2C(=O)N(CCO)C(C)(C)c2ccc(O)cc2)CCCC1 (centres undefined)
- Cmax (Rattus norvegicus): No levels
- Ki [4]: 6 nM
- half-life [5]: 1.4 h
- EC50 [6]: 880 nM
- Cmax [7]: 41300 ng/mL
- bioavailability [8]: 0%

SMILES: CC(C)(C)N(CCO)C(=O)c1ccccc1CC(O)CSc1ccccc1C(=O)N(CCO)C(C)(C)C (centres undefined)
- Ki [4]: 18000 nM

- Ki [13]: 0.9 nM
- EC50 (CEM-SS): 2 nM
SMILES: CC(C)(C)NC(=O)[C@@H]1C[C@@H]2CCCC[C@@H]2CN1C[C@@H](O)[C@H](Cc1ccccc1)NC(=O)[C@H](CC(N)=O)NC(=O)c1cnc2ccccc2c1
- CC50 [14]: > 10000 nM

SMILES: Cc1ccc(CCC(O)Cc2ccccc2C(=O)N(CCO)C(C)(C)c2ccccc2)c(C(=O)N(CCO)C(C)(C)C)c1 (centres undefined)
- Ki [4]: 150 nM
- EC50 [6]: 4900 nM

- Ki [4]: 34000 nM
SMILES: CC(C)(C)NC(=O)c1ccccc1SCC(O)Cc1ccccc1C(=O)N(CCO)C(C)(C)C (centres undefined)

SMILES: CCC1(N(CCO)C(=O)c2ccccc2CCC(O)Cc2ccc(C)cc2C(=O)N(CCO)C(C)(C)c2ccc(OCCN3CCOCC3)cc2)CCCC1 (centres undefined)
- Ki [4]: 9 nM
- EC50 [6]: 840 nM

SMILES: CC(C)(c1ccccc1)N(CCO)C(=O)c1ccccc1CCC(O)Cc1ccccc1C(=O)N(CCO)C(C)(C)c1ccccc1 (centres undefined)
- Ki [4]: 21 nM
- EC50 [6]: 2200 nM
- CC50 [15]: 122000 nM

SMILES: CCCC(CC)(CC)N(CCO)C(=O)c1cc(C)ccc1CC(O)CCc1ccccc1C(=O)N(CCO)C1(CC)CCCC1 (centres undefined)
- Ki [4]: 6 nM
- EC50 [6]: 1370 nM

SMILES: CCC1(N(CCO)C(=O)c2ccccc2CCC(O)Cc2ccc(C)cc2C(=O)N(CCC(O)CO)C(C)(C)c2ccccc2)CCCC1 (centres undefined)
- Cmax [1]: 840 ng/mL
- Ki [4]: 10 nM
- half-life [5]: 1.3 h
- EC50 [6]: 860 nM
- Cmax [7]: 111000 ng/mL
- bioavailability [8]: 2%

SMILES: CCCC(CC)(CC)N(CCO)C(=O)c1ccccc1CC(O)CCc1ccccc1C(=O)N(CCO)C(C)(C)C (centres undefined)
- Ki [4]: 110 nM
- EC50 [6]: 3700 nM

SMILES: CC(C)(C)N(CCO)C(=O)c1ccccc1CCC(O)Cc1ccccc1C(=O)N(CCO)[C@@]12CCCC[C@@H]1CCC2 (relative stereo)
- Ki [4]: 64 nM
- EC50 [6]: 7600 nM
